Measurements published in ChEMBL document CHEMBL1773035, “SHAFTS: a hybrid approach for 3D molecular similarity calculation. 2. Prospective case study in the discovery of diverse p90 ribosomal S6 protein kinase 2 inhibitors to suppress cell migration” (J Med Chem, 2011).

Experiments:
[1] = biological target: T1, Ribosomal protein S6 kinase alpha-3 (Homo sapiens, UniProt P51812); assay: Inhibition of RSK2 after 60 mins
How it was run: (§1)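 Recombinant RSK2 (20 ng) preincubated 20 min at room temperature with compound in HEPES pH 7.4 buffer (MgCl2, EGTA, Tween 20, BGG) with 25 μM S6 peptide; started with ATP (10 μM final), 60 min at room temperature. ADP Quest fluorescence read at ex 530/em 590 nm. IC50 from curves of ≥3 independent tests, measured when inhibition at 10 μM exceeded 30%.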

MCF7 [2] = assay: Antiproliferative activity against human MCF7 cells over expressing RSK2 at 100 uM after 48 hrs by MTT assay; type: functional; conditions: MCF7, 48 h
How it was run: (§2)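 Formazan dissolved in DMSO, absorbance read at 570 nm. Inhibition = (1 − A570 compound/A570 control)×100. Screening concentration 100 μM (control 10 μM). IC50 from curves, ≥3 independent tests, attempted when inhibition at 100 μM exceeded 40%.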

MDA-MB-231 [3] = assay: Antiproliferative activity against human MDA-MB-231 cells over expressing RSK2 after 48 hrs by MTT assay; type: functional, cell-based; conditions: MDA-MB-231, 48 h; how it was run: as §2
HCT-116 [4] = assay: Antiproliferative activity against human HCT116 cells over expressing RSK2 at 100 uM after 48 hrs by MTT assay; type: functional; conditions: HCT-116, 48 h; how it was run: as §2
MCF7 [5] = assay: Antiproliferative activity against human MCF7 cells over expressing RSK2 after 48 hrs by MTT assay; type: functional, cell-based; conditions: MCF7, 48 h; how it was run: as §2
MDA-MB-231 [6] = assay: Antiproliferative activity against human MDA-MB-231 cells over expressing RSK2 at 100 uM after 48 hrs by MTT assay; type: functional; conditions: MDA-MB-231, 48 h; how it was run: as §2
HCT-116 [7] = assay: Antiproliferative activity against human HCT116 cells over expressing RSK2 after 48 hrs by MTT assay; type: functional, cell-based; conditions: HCT-116, 48 h; how it was run: as §2
[8] = biological target: 3-phosphoinositide-dependent protein kinase 1 (Homo sapiens) (UniProt O15530); assay: Inhibition of PDK1 at 10 uM
[9] = biological target: Platelet-derived growth factor receptor alpha (Homo sapiens) (UniProt P16234); assay: Inhibition of PDGFRalpha at 10 uM by ELISA based method
How it was run: (§3)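 Tyrosine kinase profiling by ELISA-based method, ATP at Km for each enzyme; percent inhibition at 10 μM, mean of at least two independent tests.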

[10] = biological target: Fibroblast growth factor receptor 1 (Homo sapiens) (UniProt P11362); assay: Inhibition of FGFR1 at 10 uM by ELISA based method; how it was run: as §3
[11] = biological target: Tyrosine-protein kinase ABL1 (Homo sapiens) (UniProt P00519); assay: Inhibition of ABL at 10 uM by ELISA based method; how it was run: as §3
[12] = biological target: Mitogen-activated protein kinase 9 (Homo sapiens) (UniProt P45984); assay: Inhibition of JNK2 at 10 uM
How it was run: (§4)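 Serine/threonine kinase profiling by an outside contract service following manufacturer protocols, ATP at Km for each enzyme; percent inhibition at 10 μM.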

[13] = biological target: Ribosomal protein S6 kinase alpha-5 (Homo sapiens) (UniProt O75582); assay: Inhibition of MSK1 at 10 uM; how it was run: as §4
[14] = biological target: Glycogen synthase kinase-3 alpha (Homo sapiens) (UniProt P49840); assay: Inhibition of GSK3alpha at 10 uM; how it was run: as §4
[15] = biological target: Proto-oncogene tyrosine-protein kinase Src (Homo sapiens) (UniProt P12931); assay: Inhibition of c-Src at 10 uM by ELISA based method; how it was run: as §3
[16] = biological target: Proto-oncogene tyrosine-protein kinase receptor Ret (Homo sapiens) (UniProt P07949); assay: Inhibition of RET at 10 uM by ELISA based method; how it was run: as §3
[17] = biological target: Vascular endothelial growth factor receptor 1 (Homo sapiens) (UniProt P17948); assay: Inhibition of Flt1 at 10 uM by ELISA based method; how it was run: as §3
[18] = biological target: Vascular endothelial growth factor receptor 2 (Homo sapiens) (UniProt P35968); assay: Inhibition of KDR at 10 uM by ELISA based method; how it was run: as §3
[19] = biological target: Serine/threonine-protein kinase pim-1 (Homo sapiens) (UniProt P11309); assay: Inhibition of PIM1 at 10 uM; how it was run: as §4
[20] = biological target: Ephrin type-A receptor 2 (Homo sapiens) (UniProt P29317); assay: Inhibition of EPHA2 at 10 uM by ELISA based method; how it was run: as §3
[21] = biological target: Mitogen-activated protein kinase 3 (Homo sapiens) (UniProt P27361); assay: Inhibition of ERK1 at 10 uM; how it was run: as §4
[22] = biological target: RAC-alpha serine/threonine-protein kinase (Homo sapiens) (UniProt P31749); assay: Inhibition of AKT1 at 10 uM; how it was run: as §4
[23] = biological target: Ribosomal protein S6 kinase beta-1 (Homo sapiens) (UniProt P23443); assay: Inhibition of p70S6K at 10 uM; how it was run: as §4
[24] = biological target: Epidermal growth factor receptor (Homo sapiens) (UniProt P00533); assay: Inhibition of EGFR at 10 uM by ELISA based method; how it was run: as §3
[25] = biological target: Mitogen-activated protein kinase 14 (Homo sapiens) (UniProt Q16539); assay: Inhibition of p38alpha at 10 uM; how it was run: as §4
[26] = biological target: Platelet-derived growth factor receptor beta (Homo sapiens) (UniProt P09619); assay: Inhibition of PDGFRbeta at 10 uM by ELISA based method; how it was run: as §3
[27] = biological target: T1, Ribosomal protein S6 kinase alpha-3; assay: Inhibition of RSK2 at 10 uM; how it was run: as §1
[28] = biological target: Mast/stem cell growth factor receptor Kit (Homo sapiens) (UniProt P10721); assay: Inhibition of c-Kit at 10 uM by ELISA based method; how it was run: as §3
Sequence of Mast/stem cell growth factor receptor Kit (Homo sapiens) (P10721 whole entry): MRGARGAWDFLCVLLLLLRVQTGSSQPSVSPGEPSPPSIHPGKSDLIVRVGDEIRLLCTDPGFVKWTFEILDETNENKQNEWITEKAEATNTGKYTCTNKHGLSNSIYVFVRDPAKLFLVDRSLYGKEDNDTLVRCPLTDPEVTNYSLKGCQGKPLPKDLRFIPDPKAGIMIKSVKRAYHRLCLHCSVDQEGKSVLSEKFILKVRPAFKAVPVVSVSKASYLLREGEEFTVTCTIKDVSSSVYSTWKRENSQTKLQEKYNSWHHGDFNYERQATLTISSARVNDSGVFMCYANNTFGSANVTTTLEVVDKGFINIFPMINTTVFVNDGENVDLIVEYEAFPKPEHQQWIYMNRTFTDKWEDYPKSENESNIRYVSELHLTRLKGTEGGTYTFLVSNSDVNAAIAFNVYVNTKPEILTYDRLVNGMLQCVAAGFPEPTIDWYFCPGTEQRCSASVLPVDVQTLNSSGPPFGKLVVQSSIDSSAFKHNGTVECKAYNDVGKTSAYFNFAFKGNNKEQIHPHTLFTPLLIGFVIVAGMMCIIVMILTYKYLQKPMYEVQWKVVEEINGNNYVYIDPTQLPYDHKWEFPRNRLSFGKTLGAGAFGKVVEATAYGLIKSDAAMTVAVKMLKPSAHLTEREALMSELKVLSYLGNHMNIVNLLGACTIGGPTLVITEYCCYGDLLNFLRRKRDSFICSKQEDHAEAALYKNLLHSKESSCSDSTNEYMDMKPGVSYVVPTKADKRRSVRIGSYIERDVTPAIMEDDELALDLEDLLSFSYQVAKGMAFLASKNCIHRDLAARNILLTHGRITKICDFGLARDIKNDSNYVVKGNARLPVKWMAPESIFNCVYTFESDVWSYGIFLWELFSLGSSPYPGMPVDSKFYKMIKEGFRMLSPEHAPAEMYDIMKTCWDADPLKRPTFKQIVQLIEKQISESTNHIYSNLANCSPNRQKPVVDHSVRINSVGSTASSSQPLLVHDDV

T1 sequence (P51812 whole entry): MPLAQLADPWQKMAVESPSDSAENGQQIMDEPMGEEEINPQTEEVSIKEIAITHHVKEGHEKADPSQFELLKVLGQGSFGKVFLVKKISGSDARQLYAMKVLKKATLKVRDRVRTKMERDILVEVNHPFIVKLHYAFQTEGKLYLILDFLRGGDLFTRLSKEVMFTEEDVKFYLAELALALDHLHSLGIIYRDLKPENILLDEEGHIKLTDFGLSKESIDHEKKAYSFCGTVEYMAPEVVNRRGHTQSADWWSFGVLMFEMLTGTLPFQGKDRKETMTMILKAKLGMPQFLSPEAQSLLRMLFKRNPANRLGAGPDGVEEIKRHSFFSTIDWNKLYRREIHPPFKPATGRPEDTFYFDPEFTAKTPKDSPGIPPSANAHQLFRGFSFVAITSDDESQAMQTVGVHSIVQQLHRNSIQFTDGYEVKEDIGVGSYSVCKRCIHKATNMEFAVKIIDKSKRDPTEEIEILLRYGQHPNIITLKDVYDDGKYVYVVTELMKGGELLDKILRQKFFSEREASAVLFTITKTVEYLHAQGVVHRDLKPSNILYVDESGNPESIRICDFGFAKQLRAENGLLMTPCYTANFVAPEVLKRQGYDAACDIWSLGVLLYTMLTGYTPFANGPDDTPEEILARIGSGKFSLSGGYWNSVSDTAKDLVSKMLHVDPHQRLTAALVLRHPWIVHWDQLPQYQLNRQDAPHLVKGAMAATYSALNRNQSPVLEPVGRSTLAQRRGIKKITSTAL
Sequence of Vascular endothelial growth factor receptor 1 (Homo sapiens) (P17948 whole entry): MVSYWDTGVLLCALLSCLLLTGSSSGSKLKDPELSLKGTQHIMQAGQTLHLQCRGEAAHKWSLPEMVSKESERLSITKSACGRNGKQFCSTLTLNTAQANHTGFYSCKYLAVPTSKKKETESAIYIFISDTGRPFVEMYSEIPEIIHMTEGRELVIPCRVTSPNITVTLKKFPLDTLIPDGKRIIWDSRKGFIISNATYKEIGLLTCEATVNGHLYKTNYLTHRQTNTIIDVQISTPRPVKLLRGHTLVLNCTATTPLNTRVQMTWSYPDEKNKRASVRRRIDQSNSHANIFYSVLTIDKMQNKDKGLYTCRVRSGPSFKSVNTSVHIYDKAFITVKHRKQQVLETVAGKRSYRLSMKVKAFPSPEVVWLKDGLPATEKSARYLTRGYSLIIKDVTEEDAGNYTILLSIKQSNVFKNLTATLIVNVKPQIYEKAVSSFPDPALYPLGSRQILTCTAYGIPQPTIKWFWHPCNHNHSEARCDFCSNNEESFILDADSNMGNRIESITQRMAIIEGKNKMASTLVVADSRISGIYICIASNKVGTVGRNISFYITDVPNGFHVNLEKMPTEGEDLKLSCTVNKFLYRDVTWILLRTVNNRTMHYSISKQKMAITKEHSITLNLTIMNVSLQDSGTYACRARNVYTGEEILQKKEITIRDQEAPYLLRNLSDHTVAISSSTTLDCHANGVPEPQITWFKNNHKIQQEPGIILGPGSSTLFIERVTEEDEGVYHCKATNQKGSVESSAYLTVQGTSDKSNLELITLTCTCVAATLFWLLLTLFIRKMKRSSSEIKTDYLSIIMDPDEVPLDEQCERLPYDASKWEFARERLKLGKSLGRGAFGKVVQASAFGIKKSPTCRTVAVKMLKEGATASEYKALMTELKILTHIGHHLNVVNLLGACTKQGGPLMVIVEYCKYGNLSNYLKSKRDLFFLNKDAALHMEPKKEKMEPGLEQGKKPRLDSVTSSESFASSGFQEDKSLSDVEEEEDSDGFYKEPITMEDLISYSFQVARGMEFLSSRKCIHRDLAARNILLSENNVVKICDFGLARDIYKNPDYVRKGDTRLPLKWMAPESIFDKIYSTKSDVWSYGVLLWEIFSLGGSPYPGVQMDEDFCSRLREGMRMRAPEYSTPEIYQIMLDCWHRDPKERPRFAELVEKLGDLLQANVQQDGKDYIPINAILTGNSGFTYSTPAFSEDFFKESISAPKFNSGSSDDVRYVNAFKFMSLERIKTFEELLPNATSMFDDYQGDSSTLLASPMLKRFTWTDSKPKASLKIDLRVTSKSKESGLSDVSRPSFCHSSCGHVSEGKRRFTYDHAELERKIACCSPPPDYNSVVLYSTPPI
Sequence of Mitogen-activated protein kinase 9 (Homo sapiens) (P45984 whole entry, looked up): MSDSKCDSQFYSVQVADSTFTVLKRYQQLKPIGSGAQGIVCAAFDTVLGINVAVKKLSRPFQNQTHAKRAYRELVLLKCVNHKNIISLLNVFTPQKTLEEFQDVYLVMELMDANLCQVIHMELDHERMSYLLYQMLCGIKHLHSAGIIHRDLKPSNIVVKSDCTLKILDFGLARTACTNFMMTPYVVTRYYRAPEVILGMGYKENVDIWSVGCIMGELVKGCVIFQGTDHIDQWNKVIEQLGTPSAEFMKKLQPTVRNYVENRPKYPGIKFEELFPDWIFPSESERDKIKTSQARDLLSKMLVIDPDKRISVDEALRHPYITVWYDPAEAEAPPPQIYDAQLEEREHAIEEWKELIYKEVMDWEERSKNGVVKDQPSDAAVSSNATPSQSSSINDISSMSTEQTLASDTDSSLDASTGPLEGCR
Sequence of Mitogen-activated protein kinase 3 (Homo sapiens) (P27361 whole entry): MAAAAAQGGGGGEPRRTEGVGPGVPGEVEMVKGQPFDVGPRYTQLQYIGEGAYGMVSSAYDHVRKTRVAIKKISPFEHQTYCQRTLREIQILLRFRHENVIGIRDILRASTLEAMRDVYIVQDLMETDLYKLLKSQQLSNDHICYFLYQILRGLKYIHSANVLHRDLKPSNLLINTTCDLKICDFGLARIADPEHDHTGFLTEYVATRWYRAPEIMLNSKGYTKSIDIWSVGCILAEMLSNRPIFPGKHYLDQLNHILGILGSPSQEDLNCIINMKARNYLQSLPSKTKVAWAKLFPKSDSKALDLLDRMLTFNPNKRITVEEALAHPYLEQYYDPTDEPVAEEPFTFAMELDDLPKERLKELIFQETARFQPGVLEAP
Sequence of 3-phosphoinositide-dependent protein kinase 1 (Homo sapiens) (O15530 whole entry, looked up): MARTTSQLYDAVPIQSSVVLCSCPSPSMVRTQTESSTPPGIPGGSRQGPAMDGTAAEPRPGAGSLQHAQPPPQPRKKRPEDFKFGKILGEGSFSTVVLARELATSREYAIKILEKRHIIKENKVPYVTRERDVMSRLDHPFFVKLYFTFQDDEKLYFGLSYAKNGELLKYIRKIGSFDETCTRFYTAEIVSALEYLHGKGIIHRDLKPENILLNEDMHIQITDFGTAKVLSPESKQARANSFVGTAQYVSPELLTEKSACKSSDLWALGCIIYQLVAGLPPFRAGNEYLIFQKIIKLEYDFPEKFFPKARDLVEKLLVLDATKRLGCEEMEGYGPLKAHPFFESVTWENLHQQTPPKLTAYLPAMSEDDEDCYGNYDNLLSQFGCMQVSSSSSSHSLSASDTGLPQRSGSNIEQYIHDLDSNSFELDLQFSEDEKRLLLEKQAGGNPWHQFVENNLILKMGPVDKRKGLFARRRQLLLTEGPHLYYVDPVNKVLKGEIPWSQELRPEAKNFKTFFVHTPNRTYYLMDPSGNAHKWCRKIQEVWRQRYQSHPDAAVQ
Sequence of Ribosomal protein S6 kinase beta-1 (Homo sapiens) (P23443 whole entry, looked up): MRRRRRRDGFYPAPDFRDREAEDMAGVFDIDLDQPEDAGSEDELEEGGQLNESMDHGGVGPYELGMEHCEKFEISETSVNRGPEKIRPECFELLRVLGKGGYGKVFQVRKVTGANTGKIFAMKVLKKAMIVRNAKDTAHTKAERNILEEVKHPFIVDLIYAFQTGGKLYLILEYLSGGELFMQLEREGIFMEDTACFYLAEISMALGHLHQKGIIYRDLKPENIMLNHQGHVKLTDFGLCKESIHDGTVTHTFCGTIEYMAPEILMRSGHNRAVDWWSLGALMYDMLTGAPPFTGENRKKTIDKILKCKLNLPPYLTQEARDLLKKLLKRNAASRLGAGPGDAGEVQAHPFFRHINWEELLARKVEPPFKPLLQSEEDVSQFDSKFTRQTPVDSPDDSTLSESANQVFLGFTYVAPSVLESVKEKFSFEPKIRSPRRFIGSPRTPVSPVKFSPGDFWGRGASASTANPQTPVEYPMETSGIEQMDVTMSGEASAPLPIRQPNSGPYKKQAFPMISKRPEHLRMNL

COc1cc(/C=N/n2cnnc2)cc(I)c1O
IC50 [1]: 16.2 µM

O=C1NC(=O)C(=NNc2ccc(O)cc2)C(=O)N1
inhibition at 100 µM (MCF7 [2]): 85.8% | IC50 (MDA-MB-231 [3]): 9.69 µM | inhibition at 100 µM (HCT-116 [4]): 49.1% | IC50 (MCF7 [5]): 15.6 µM | inhibition at 100 µM (MDA-MB-231 [6]): 97.9% | IC50 (HCT-116 [7]): > 100 µM | IC50 [1]: 1.58 µM

Nc1nc2nc(O)nc(O)c2s1
IC50 [1]: 9.99 µM

Nc1n[nH]c(N)c1/N=N/c1ccc(S(N)(=O)=O)cc1
inhibition at 100 µM (MCF7 [2]): 32.9% | inhibition at 100 µM (HCT-116 [4]): 6.98% | inhibition at 100 µM (MDA-MB-231 [6]): 18.5% | IC50 [1]: 5.5 µM

N#Cc1nc(/N=N/c2ccccc2)[nH]c1O
inhibition at 100 µM (MCF7 [2]): 0% | inhibition at 100 µM (HCT-116 [4]): 4.8% | inhibition at 100 µM (MDA-MB-231 [6]): 12.1% | IC50 [1]: 7.04 µM

Cc1c(N)ccc2nc(-c3ccc(N)cc3)[nH]c12
IC50 [1]: 0.32 µM

Clc1ccc2c(c1)SNC(c1ccccc1)=N2
inhibition at 100 µM (MCF7 [2]): 3.6% | inhibition at 100 µM (HCT-116 [4]): 6.5% | inhibition at 100 µM (MDA-MB-231 [6]): 0% | IC50 [1]: 2.88 µM

O=c1[nH]c(=O)c2ncc(-c3ccc(O)cc3)nc2[nH]1
IC50 [1]: 14.5 µM

Oc1ccc(NCn2nnc3ccccc32)cc1
inhibition [8]: -5.8% | inhibition [9]: -6.9% | inhibition at 100 µM (MCF7 [2]): 97% | inhibition [10]: 31.3% | inhibition [11]: 8.6% | IC50 (MDA-MB-231 [3]): 14.9 µM | inhibition [12]: 11% | inhibition [13]: 10.1% | inhibition [14]: 29.3% | inhibition at 100 µM (HCT-116 [4]): 91.6% | inhibition [15]: 14.2% | inhibition [16]: 10% | inhibition [17]: 2.4% | inhibition [18]: 16.9% | inhibition [19]: 0.7% | IC50 (MCF7 [5]): 18 µM | inhibition [20]: 38.2% | inhibition [21]: 2.8% | inhibition [22]: 8.6% | inhibition [23]: 6.9% | inhibition [24]: 32.4% | inhibition at 100 µM (MDA-MB-231 [6]): 98.8% | inhibition [25]: 13% | inhibition [26]: 55.2% | inhibition [27]: 89.2% | inhibition [28]: 15.6% | IC50 (HCT-116 [7]): 56.2 µM | IC50 [1]: 0.48 µM
